Measured values as given in ChEMBL document CHEMBL1151755, “Crystal structure of the peroxisome proliferator-activated receptor gamma (PPARgamma) ligand binding domain complexed with a novel partial agonist: a new region of the hydrophobic pocket could be exploited for drug design” (J Med Chem, 2008).
The source made the active and inactive calls. No cut-off for these calls is given here.

How the values were obtained:
Format in all cases: cell-based
Conditions in all cases: HepG2
[1] = target: Nuclear receptor subfamily 4 group A member 2 (Homo sapiens) (UniProt P43354); assay: Increase in transcriptional activity of Nurr1 ligand binding domain expressed in human Hep G2 cells co-transfected with Gal4-DBD by luciferase reporter gene assay
Chain of Nuclear receptor subfamily 4 group A member 2 (Homo sapiens) (P43354 whole entry, the tested form may be a part): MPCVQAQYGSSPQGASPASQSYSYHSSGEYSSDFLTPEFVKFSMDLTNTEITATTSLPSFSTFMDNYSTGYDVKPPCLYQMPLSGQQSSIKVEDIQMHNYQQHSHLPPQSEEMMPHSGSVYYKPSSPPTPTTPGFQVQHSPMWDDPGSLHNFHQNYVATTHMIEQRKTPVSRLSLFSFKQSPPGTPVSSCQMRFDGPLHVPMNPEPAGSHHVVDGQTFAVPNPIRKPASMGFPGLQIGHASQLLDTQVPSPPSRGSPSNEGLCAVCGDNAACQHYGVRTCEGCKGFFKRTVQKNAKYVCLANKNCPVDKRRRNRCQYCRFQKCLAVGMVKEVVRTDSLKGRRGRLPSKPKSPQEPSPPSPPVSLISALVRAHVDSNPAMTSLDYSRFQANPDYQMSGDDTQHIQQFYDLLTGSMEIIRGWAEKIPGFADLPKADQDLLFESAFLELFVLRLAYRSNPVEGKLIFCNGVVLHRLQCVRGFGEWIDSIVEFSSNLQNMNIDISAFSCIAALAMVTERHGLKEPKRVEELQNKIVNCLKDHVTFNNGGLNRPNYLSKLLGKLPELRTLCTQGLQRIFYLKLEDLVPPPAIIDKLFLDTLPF
In short: (§1)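 HepG2 cells transfected for 4 h by calcium phosphate coprecipitation with 100 ng pGal4UAS-luciferase, 50 ng Gal4-LBD receptor vector and 300 ng CMV-β-galactosidase plasmid for normalization. Cells were washed in PBS, then refed with serum-free DMEM/F-12 containing penicillin/streptomycin and compound or 0.1% ethanol vehicle for 20 h. Luciferase read-out was normalized to β-galactosidase. Experiments were repeated at least three times.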

[2] = target: T1, Thyroid hormone receptor alpha (Homo sapiens) (UniProt P10827); assay: Increase in transcriptional activity of TRalpha ligand binding domain expressed in human Hep G2 cells co-transfected with Gal4-DBD by luciferase reporter gene assay; in short: as §1
T1 sequence (whole entry): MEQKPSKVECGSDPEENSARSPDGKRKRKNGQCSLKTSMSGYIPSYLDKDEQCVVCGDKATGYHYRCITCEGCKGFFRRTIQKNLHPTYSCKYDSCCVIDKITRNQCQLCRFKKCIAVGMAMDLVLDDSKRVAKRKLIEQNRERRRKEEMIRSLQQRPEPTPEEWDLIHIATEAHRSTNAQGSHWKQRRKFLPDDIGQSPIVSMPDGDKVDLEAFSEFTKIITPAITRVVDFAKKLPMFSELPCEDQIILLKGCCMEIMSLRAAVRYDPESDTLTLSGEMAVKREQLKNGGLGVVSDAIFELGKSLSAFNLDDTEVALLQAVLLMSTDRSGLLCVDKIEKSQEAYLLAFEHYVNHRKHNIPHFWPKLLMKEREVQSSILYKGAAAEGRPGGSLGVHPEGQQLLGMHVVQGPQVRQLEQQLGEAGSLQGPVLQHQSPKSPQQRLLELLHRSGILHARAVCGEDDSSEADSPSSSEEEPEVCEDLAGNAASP

[3] = target: T2, Peroxisome proliferator-activated receptor alpha (Mus musculus) (UniProt P23204); assay: Agonist activity at mouse PPARalpha ligand binding domain expressed in human Hep G2 cells co-transfected with Gal4-DBD by luciferase reporter gene assay relative to Wy 14,643
T2 sequence (whole entry): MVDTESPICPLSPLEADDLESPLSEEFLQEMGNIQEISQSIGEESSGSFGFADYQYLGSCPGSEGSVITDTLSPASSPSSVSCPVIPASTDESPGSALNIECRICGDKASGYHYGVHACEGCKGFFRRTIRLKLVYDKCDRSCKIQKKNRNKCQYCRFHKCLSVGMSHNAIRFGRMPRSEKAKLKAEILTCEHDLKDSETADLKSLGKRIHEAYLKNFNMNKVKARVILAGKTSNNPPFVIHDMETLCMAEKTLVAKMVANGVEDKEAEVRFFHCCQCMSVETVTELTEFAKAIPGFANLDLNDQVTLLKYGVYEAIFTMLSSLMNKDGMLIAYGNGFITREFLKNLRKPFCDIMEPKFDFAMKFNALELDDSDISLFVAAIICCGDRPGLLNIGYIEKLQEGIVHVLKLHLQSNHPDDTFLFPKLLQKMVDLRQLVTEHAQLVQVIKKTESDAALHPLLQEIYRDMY
In short: (§2)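 HepG2 cells received the Gal4-receptor LBD construct (50 ng), pGal4UAS-luciferase (100 ng) and pCMVβ (300 ng) by calcium phosphate coprecipitation for 4 h. They were then treated in serum-free DMEM/F-12 with ligand or 0.1% ethanol for 20 h. Luciferase was normalized to β-galactosidase, and efficacy was expressed as percent of the Wy 14,643 maximum (100%). Values are mean ± SEM of 3–5 experiments in triplicate.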

[4] = target: T3, Peroxisome proliferator-activated receptor alpha (Homo sapiens) (UniProt Q07869); assay: Agonist activity at human PPARalpha ligand binding domain expressed in human Hep G2 cells co-transfected with Gal4-DBD by luciferase reporter gene assay relative to Wy 14,643; in short: as §2
T3 sequence (whole entry): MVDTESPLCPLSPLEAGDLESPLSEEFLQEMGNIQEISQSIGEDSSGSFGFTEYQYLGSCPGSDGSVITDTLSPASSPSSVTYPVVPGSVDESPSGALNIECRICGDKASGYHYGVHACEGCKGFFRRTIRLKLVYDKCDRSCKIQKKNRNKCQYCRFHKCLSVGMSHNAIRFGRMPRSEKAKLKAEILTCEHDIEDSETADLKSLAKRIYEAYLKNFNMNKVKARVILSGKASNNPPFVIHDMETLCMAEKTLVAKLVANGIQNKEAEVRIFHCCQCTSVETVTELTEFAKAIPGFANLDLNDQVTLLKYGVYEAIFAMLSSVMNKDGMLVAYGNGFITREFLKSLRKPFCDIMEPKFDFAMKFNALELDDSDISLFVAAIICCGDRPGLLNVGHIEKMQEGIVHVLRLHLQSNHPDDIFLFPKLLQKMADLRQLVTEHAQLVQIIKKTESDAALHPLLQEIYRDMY

[5] = target: T4, Retinoic acid receptor RXR-alpha (Homo sapiens) (UniProt P19793); assay: Increase in transcriptional activity of RXRalpha ligand binding domain expressed in human Hep G2 cells co-transfected with Gal4-DBD by luciferase reporter gene assay; in short: as §1
T4 sequence (whole entry): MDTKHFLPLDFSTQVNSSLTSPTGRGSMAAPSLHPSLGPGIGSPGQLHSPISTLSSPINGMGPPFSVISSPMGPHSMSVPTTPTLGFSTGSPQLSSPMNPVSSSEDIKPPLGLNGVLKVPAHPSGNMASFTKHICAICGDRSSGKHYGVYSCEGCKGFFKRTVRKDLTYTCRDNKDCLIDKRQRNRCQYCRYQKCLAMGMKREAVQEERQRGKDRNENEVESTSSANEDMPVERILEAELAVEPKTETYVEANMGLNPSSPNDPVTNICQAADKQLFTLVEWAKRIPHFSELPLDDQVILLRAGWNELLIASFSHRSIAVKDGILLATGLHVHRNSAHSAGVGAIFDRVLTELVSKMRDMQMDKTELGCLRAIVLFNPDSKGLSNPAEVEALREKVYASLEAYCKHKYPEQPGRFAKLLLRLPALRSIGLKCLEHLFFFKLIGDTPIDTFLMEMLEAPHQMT

| Activity [1] | Activity [2] | Efficacy [3] [%] | Efficacy [4] [%] | Activity [5] | Activity [3] | Activity [4] | SMILES |
| --- | --- | --- | --- | --- | --- | --- | --- |
| inactive | inactive | 120 | 100 | inactive | – | – | O=C(O)[C@H](Cc1ccccc1)Oc1ccc(-c2ccccc2)cc1 |
| inactive | inactive | – | – | inactive | inactive | inactive | O=C(O)[C@@H](Cc1ccccc1)Oc1ccc(-c2ccccc2)cc1 |
